# Reference: ChEMBL document CHEMBL3608288, “Novel Chalcone-Thiazole Hybrids as Potent Inhibitors of Drug Resistant Staphylococcus aureus” (ACS Med Chem Lett, 2015)
# The source made the active and inactive calls. The calls are words filed in the database; no cut-off is given here.
# Key:
# [1] = system: Escherichia coli; test: Antibacterial activity against Escherichia coli ATCC 9637 after 16 hrs by microtiter broth dilution method; type: functional; details: W
# [2] = system: Pseudomonas aeruginosa; test: Antibacterial activity against Pseudomonas aeruginosa ATCC BAA-427 after 16 hrs by microtiter broth dilution method; type: functional; details: ATCC BAA-427, 16 h
# [3] = system: Staphylococcus aureus; test: Antibacterial activity against Staphylococcus aureus ATCC 25923 after 16 hrs by microtiter broth dilution method; type: functional; details: ATCC 25923, 16 h
# [4] = system: Staphylococcus aureus; test: Antibacterial activity against methicillin-resistant Staphylococcus aureus ATCC 700699 after 16 hrs by microtiter broth dilution method; type: functional; details: ATCC 700699, 16 h
# [5] = system: Staphylococcus aureus; test: Antibacterial activity against […] Staphylococcus aureus ATCC 29213 after 16 hrs by microtiter broth dilution method; type: functional; details: ATCC 29213, 16 h
# [6] = system: Staphylococcus aureus; test: Antibacterial activity against methicillin/gentamicin-resistant Staphylococcus aureus ATCC 33592 after 16 hrs by microtiter broth dilution method; type: functional; details: ATCC 33592, 16 h
# [7] = system: Klebsiella pneumoniae; test: Antibacterial activity against Klebsiella pneumoniae ATCC 27736 after 16 hrs by microtiter broth dilution method; type: functional; details: ATCC 27736, 16 h
# [8] = system: Candida albicans; test: Antifungal activity against Candida albicans after 16 hrs by microtiter broth dilution method; type: functional
# [9] = system: Cryptococcus neoformans; test: Antifungal activity against Cryptococcus neoformans after 16 hrs by microtiter broth dilution method; type: functional
# [10] = system: Sporothrix schenckii; test: Antifungal activity against Sporothrix schenckii after 16 hrs by microtiter broth dilution method; type: functional
# [11] = system: Trichophyton mentagrophytes; test: Antifungal activity against Trichophyton mentagrophytes after 16 hrs by microtiter broth dilution method; type: functional
# [12] = system: Aspergillus fumigatus; test: Antifungal activity against Aspergillus fumigatus after 16 hrs by microtiter broth dilution method; type: functional
# [13] = system: Candida parapsilosis; test: Antifungal activity against Candida parapsilosis ATCC 22019 after 16 hrs by microtiter broth dilution method; type: functional; details: Lodderomyces parapsilosis, ATCC 22019, 16 h
# [14] = system: L929; test: Cytotoxicity against mouse L929 cells assessed as cell viability at <= MIC by MTT assay; type: cell-based
# Procedure, shortened: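 Mouse fibroblast L929 cells were exposed to the compound. Viability was read by MTT conversion to blue formazan, measured at 550 nm.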
# [15] = system: L929; test: Cytotoxicity against mouse L929 cells assessed as induction of morphological changes at 1 x MIC after 24 hrs by Giemsa staining-based phase contrast microscopic analysis; type: cell-based; details: l929, 24 h
# Procedure, shortened: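 L929 fibroblasts were incubated with the compound for 24 h, then Giemsa-stained. Morphology was compared with untreated control cells under phase contrast microscopy for appearance, transparency and attachment to the well surface.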
# [16] = system: Staphylococcus aureus; test: Antibacterial activity against […] Staphylococcus aureus ATCC 29213 assessed as reduction in log10CFU at 1x MIC and 10x MIC measured at 24 hrs relative to control; type: functional
# Procedure, shortened: (§1)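 Aliquots were taken at regular time points and plated for CFU counts. Reduction in log10 CFU was taken against a no-drug control.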
# [17] = system: Staphylococcus aureus; test: Antibacterial activity against […] Staphylococcus aureus ATCC 29213 assessed as reduction in log10CFU measured at 24 hrs; type: functional, organism-based; procedure, shortened: as §1
# [18] = system: Staphylococcus aureus; test: Antibacterial activity against […] Staphylococcus aureus ATCC 29213 in neutropenic BALB/C mouse septicemia model assessed as increase in mouse survival at 15 mg/kg, ip administered twice at 3 hrs interval; type: functional, organism-based
# [19] = system: Staphylococcus aureus; test: Antibacterial activity against […] Staphylococcus aureus ATCC 29213 in neutropenic BALB/C mouse septicemia model assessed as reduction in bacterial burden in spleen at 15 mg/kg, ip administered twice at 3 hrs interval measured after 24 hrs; type: functional, organism-based
# Procedure, shortened: (§2)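 BALB/c mice were made neutropenic with cyclophosphamide (150 mg/kg) and then infected intraperitoneally with S. aureus ATCC 29213. From 3 h post-infection, compound was injected at 15 mg/kg twice, 3 h apart. At 24 h, spleen, kidney and liver were crushed and plated on TH plates for CFU. Data from three independent experiments were pooled; P by ANOVA on ranks.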
# [20] = system: Staphylococcus aureus; test: Antibacterial activity against […] Staphylococcus aureus ATCC 29213 in neutropenic BALB/C mouse septicemia model assessed as reduction in bacterial burden in liver at 15 mg/kg, ip administered twice at 3 hrs interval measured after 24 hrs; type: functional, organism-based; procedure, shortened: as §2
# [21] = system: Staphylococcus aureus; test: Antibacterial activity against […] Staphylococcus aureus ATCC 29213 in neutropenic BALB/C mouse septicemia model assessed as reduction in bacterial burden in kidney at 15 mg/kg, ip administered twice at 3 hrs interval measured after 24 hrs; type: functional, organism-based; procedure, shortened: as §2
# [22] = Hemolytic activity in human RBC at 100 ug/ml after 1 hr; details: erythrocyte
structure (smiles),measurement,setting,value
COc1ccc(-c2csc(/N=C/c3cc(/C=C/C(=O)c4ccc(C)cc4)cc(C(C)(C)C)c3O)n2)cc1OC,MIC,[1],> 92.5 µM
same,MIC,[2],> 92.5 µM
same,MIC,[3],5.8 µM
same,MIC,[4],11.6 µM
same,MIC,[5],5.8 µM
same,MIC,[6],1.4 µM
same,MIC,[7],> 92.5 µM
same,MIC,[8],> 92.5 µM
same,MIC,[9],> 92.5 µM
same,MIC,[10],> 92.5 µM
same,MIC,[11],> 92.5 µM
same,MIC,[12],> 92.5 µM
same,MIC,[13],> 92.5 µM
same,Activity,[14],Non-toxic
same,Activity,[15],Non-toxic
same,Activity,[16],10 log10CFU/ml
same,Activity,[17],Dose-dependent effect
same,Activity,[18],Active
same,Activity,[19],Active
same,Activity,[20],Active
same,Activity,[21],inactive
same,Activity,[22],Non-toxic
